Bioassay records: PubChem, several laboratories
Compounds with a hit are over-represented: about 2.8% of the library has one in this group of screens.
Measles CPE = compounds protecting cells from measles virus cytopathic effect, primary screen, measles RdRp inhibitor project, single point, MLSMR library, absorbance; actives 1.5% (n = 140,000); Measles virus-infected cells, CPE protection; protection (pct of control), % at 4 µM; AID 841, 2007; in the data active means protection mostly above about 24%, no sharp cut-off; inactive means mostly below about 26%
MDM2 E3 inh = MDM2-luciferase reporter signal enhancers, primary screen, MDM2 E3 ligase inhibitor project, cell-based, luminescence, 1536-well | cell-based MDM2 ubiquitination luciferase reporter, 2 h; 0 = plate control, 100 = twice control, blank-subtracted | signal enhancement, % at 5 µM | actives 0.11% (n = 210,000) | AID 1230, 2008;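 active means signal enhancement of 30% or more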;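 further: luminescence tracks abundance of the self-degrading MDM2-luciferase fusion protein; higher signal means inhibition of MDM2 E3 ligase activity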
Target sequence (Q00987 whole entry, looked up, the tested form may be a part): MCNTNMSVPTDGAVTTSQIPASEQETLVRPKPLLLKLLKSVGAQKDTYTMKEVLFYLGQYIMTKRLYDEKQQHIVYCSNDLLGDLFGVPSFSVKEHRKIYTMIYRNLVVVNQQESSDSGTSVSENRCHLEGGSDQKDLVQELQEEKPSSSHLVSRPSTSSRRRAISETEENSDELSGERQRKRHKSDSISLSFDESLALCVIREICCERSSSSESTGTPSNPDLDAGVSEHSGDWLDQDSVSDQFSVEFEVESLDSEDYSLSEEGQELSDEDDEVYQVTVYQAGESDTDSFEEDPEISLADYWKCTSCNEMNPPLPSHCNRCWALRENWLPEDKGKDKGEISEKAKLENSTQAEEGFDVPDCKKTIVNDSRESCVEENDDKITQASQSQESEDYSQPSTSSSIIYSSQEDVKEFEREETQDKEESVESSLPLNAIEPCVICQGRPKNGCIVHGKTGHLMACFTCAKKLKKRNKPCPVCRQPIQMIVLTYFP
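Assay system: stable mammalian line carrying autodegrading MDM2–luciferase fusion reporter; amount: 2000 cells seeded into each well; buffer or medium: DMEM; benchmarks: plate control and blank wells; signal: luciferase luminescence; timing: 2 h compound exposure at 37 °C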
NPY-Y1 antag = NPY-Y1 receptor antagonists, primary screen, cell-based | Neuropeptide Y receptor type 1 (Homo sapiens), P25929 | inhibition, % at 3.6 µM | actives 1% (n = 200,000) | HEK293-CNG Y1 cells, membrane potential fluorescence; NPY at EC95, then isoproterenol;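 active means inhibition above the campaign mean inhibition of all tested compounds plus 3 SD, cut at about 20% in these data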;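 further: 0% = DMSO wells given NPY plus isoproterenol and 100% = isoproterenol alone without NPY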
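Test system – HEK293 Y1/CNG channel cell line · Also added – NPY agonist 25 nM, then isoproterenol 1 µM plus Ro 20-1724 25 µM · Compound dosing – one concentration, 3.6 µM, in 0.4% DMSO · Schedule – compound incubation 1 h at room temperature, readout 45 min post-stimulation · Technique – fluorescence, membrane potential probe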
NPY-Y2 PAM-ag = NPY-Y2 potentiators or agonists, primary screen, cell-based | cells expressing NPY-Y2, potentiator/agonist read-out | activation, % at 3.6 µM | actives 0.45% (n = 220,000) | AID 1359, 2008; in the data active means activation above about 27%;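 further: cells stimulated with NPY near EC25 plus isoproterenol at EC100; 0% = vehicle plus submaximal agonist and 100% = vehicle plus saturating agonist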
NPY1 pot ag = NPY-Y1 receptor potentiators or agonists, primary screen, cell-based; AID 1304, 2008; Neuropeptide Y receptor type 1 (Homo sapiens), P25929; actives 0.37% (n = 220,000); activation, % at 3.6 µM; NPY-Y1 expressing cells, potentiator/agonist activation; in the data active means activation above about 33%, passing the limit was not always enough;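 further: cells stimulated with NPY at EC10 then isoproterenol at EC100; 0% = low agonist plus stimulus and 100% = saturating agonist plus stimulus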
NPY Y2 blocker = NPY-Y2 receptor antagonists, primary screen, cell-based; Neuropeptide Y receptor type 2 (Homo sapiens), P49146; NPY-Y2 expressing cells, antagonist mode; inhibition, % at 2.7 µM; actives 0.99% (n = 140,000);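 further: 0% = vehicle with agonist challenge and 100% = reference antagonist with challenge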
NPY1 antag conf = NPY-Y1 receptor antagonists, retest of hits, confirmation, HEK293-CNG cells, membrane potential fluorescence, triplicate; actives 21% (n = 1,200); inhibition, % at 3.6 µM; shares compounds with NPY-Y1 antag; cAMP; NPY challenge against isoproterenol-raised cAMP; in the data active means inhibition above about 20%;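 further: 0% = vehicle with agonist plus stimulus and 100% = stimulus alone without agonist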
NPY-Y2 antag ct = NPY-Y2 receptor antagonists, selectivity check, confirmation, counter-screen for NPY-Y1 antagonist project, HEK293-CNG cells, membrane potential fluorescence, triplicate. shares compounds with NPY-Y1 antag. antagonism; cells given NPY, then isoproterenol. inhibition, % at 3.6 µM. actives 28% (n = 1,200). AID 1255, 2008;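 further: 0% = DMSO with agonist challenge and 100% = reference antagonist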
* = called active by the depositor; / = not tested or not shown. Unless noted, no stated cut-off is given here; in the data, active means inhibition above about 17%; inactive means the rest.

SMILES	Measles CPE	MDM2 E3 inh	NPY-Y1 antag	NPY-Y2 PAM-ag	NPY1 pot ag	NPY Y2 blocker	NPY1 antag conf	NPY-Y2 antag ct
CCS(=O)(=O)N1Cc2ccccc2CC1C(=O)OCC(=O)Nc1ccc(C)cc1 (stereo unspecified)	8	-4	4	0	3	1	/	/
COC(=O)C(C)Nc1cccc(Br)c1 (stereo unspecified)	/	-9	/	-10	0	/	/	/
C#CCN1C(=O)S/C(=C/C=C/c2ccc(N(C)C)cc2)C1=O	6	-7	2	8	9	11	/	/
O=C(c1cc(COc2ccc(F)cc2Cl)on1)N1CCc2ccccc2C1	/	-18	31*	-9	-39	/	13	13
Cc1nn(-c2ccccn2)c2c1C(=O)C(Br)CC2 (stereo unspecified)	/	-13	1	-3	7	/	/	/
O=C(COC(=O)CCc1c[nH]c2ccccc12)Nc1cc([N+](=O)[O-])ccc1Cl	24	-19	27*	-3	-24	8	9	8
COc1ccc(OS(=O)(=O)c2c(C)noc2C)cc1	/	-8	/	-6	3	/	/	/
NCCCCCc1nnc(SCc2ccc(Cl)c(Cl)c2)o1	17	16	9	-19	-38	4	/	/
COc1ccc(C(=O)Nc2cc3c(cc2OC)CCCC3)cc1Br	6	-5	29*	-21	-78	10	9	10
O=C(NCc1ccco1)NC1CCCCC1	4	-1	6	-1	-6	4	/	/
O=c1cc(CN2CCN(c3ccccc3)CC2)c2c(ccc3ccccc32)o1	7	-5	44*	-5	-131	5	36*	57*
CCN(Cc1ccccc1)C(=O)c1nn(-c2ccc(OC)cc2)c(=O)c2c1c1ccccc1n2C	/	-17	38*	-9	-36	/	43*	24*
Cc1ccccc1OCc1n(CC(=O)OC2CC(C)CCC2C(C)C)c2ccccc2[n+]1C (stereo unspecified)	/	-24	29*	-17	-35	/	36*	42*
COn1c(=O)c(-c2cccs2)[n+]([O-])c2ccccc21	17	-13	25*	-16	-16	10	10	8
Cc1nn(-c2ccccc2)c(Cl)c1/C=N/NC(=O)c1ccncc1	/	-10	/	3	-13	/	/	/
c1csc(-c2nn3c(C4COc5ccccc5O4)nnc3s2)c1 (stereo unspecified)	10	-15	24*	-15	-26	2	7	7
CC(NC(=O)c1cc(COc2c(F)cccc2F)on1)c1cnn(-c2ccccc2)c1 (stereo unspecified)	/	-16	22*	-15	-36	/	6	8
Clc1ccc(CNc2nc(CN3CCOCC3)nc3scc(-c4ccccc4)c23)cc1	30	/	22*	-23	-43	13	22*	18*
Cc1ccc(NCc2nnc(SCc3ccc(C#N)cc3)n2Cc2ccco2)c(C)c1	3	6	1	9	14	0	/	/
CN(C)CCC1Sc2ccccc2Oc2ccccc21 (stereo unspecified)	17	/	27*	-18	-41	6	4	5
COc1cccc(/C=N/Nc2snc(SC)c2C#N)c1	9	-3	-4	10	22	-3	/	/
S=c1nc(C23CC4CC(CC(C4)C2)C3)[nH][nH]1	/	-1	/	23	10	/	/	/
O=C(Nc1ccc(CN2CCCCC2)cc1)c1cc(Br)ccc1Cl	/	-17	8	-9	-14	/	/	/
Cc1ccsc1C(=O)C1CCCN(Cc2cc(F)ccc2-n2cccn2)C1 (stereo unspecified)	/	-17	30*	-34	-22	/	8	12
Clc1ccc(CN2CCCCCCC2)cc1Cl	3	-3	22*	-29	-15	7	4	5
SMILES	Measles CPE	MDM2 E3 inh	NPY-Y1 antag	NPY-Y2 PAM-ag	NPY1 pot ag	NPY Y2 blocker	NPY1 antag conf	NPY-Y2 antag ct
CC(CN1CCOCC1)OC(=O)c1cccc(Br)c1 (stereo unspecified)	1	-8	0	3	-21	3	/	/
Clc1cccc(Cl)c1CSc1nnc(/C=C/c2ccccc2)o1	18	-15	23*	-39	-40	16	16	16
CCCC[n+]1c(-c2ccc(Cl)cc2Cl)csc1Nc1ccccc1	22	-2	17	15	-10	3	/	/
CCOC(=O)N1CCC(NCc2c(C(=O)N(C)Cc3ccccc3)nc3ccccn23)CC1	/	-12	10	-4	5	/	/	/
O=C(CN1CCCc2ccccc21)N1CCc2ccccc21	/	-6	/	6	-1	/	/	/
CCOc1ccc(-n2c(-c3ccccc3)c[n+]3c2CCCCC3)cc1	9	-34	24*	12	-36	15	14	17*
Cc1cccc(C)c1OCCn1nc(C(=O)O)c2ccccc2c1=O	3	-8	24*	-30	-35	10	17	23*
N=C1C(c2nc3ccccc3s2)=C(O)CN1NC(=O)c1c[nH]c2ccccc12	/	-9	28*	16	18	/	26*	28*
CC(=O)Nc1ccc(NC(=O)CCc2nc3ccccc3c(=O)[nH]2)cc1	/	3	-3	-8	12	/	/	/
O=C(NCc1ccco1)c1nc(-c2ccc(F)cc2)no1	/	-5	24*	-21	-30	/	11	9
O=C(O)C1CCC(Cn2c(SCc3cc(=O)n4cc(Br)ccc4n3)nc3ccsc3c2=O)CC1 (stereo unspecified)	/	-6	26*	-37	-26	/	80*	87*
Fc1ccccc1CSc1nnc(-c2ccccc2)o1	5	-21	29*	4	-13	6	4	8
